# This is a sample that favours compounds with a hit; in the whole collection about 4.6% have one here.
# TAAR1 agonist = human TAAR1 agonism; Q96RJ0; CHO RD-HGA16 TAAR1, Fluo-8 calcium fluorescence; vehicle wells 0%, saturating PEA agonist 100%; activation, % at 3 µM; 360,000 tested, 0.99% active;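 active means activation above the mean activation of all test compounds in the run plus 3 SD, cut at about 38% in these data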
#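 Benchmarks: low control DMSO, high control PEA (EC100); System: CHO RD-HGA16 cells carrying human TAAR1 plus Gα16; Detection: Fluo-8 fluorescence, 5 s baseline then 140 s kinetic read; Schedule: 17-24 h plating, Fluo-8 75 min 37 °C, 30 min RT; Read-out basis: % activation from peak over basal fluorescence ratio, DMSO-to-PEA scaled.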
# OX1R antag-1 = antagonists of human orexin 1 receptor (OX1R). inhibition, % at 6.6 µM. 330,000 tested, 1.8% active. O43613. OX1R-expressing cells, FRET antagonist read-out; in the data active means inhibition mostly above about 38%, no sharp cut-off; inactive means mostly below about 40%
# Target sequence (O43613 whole entry, looked up): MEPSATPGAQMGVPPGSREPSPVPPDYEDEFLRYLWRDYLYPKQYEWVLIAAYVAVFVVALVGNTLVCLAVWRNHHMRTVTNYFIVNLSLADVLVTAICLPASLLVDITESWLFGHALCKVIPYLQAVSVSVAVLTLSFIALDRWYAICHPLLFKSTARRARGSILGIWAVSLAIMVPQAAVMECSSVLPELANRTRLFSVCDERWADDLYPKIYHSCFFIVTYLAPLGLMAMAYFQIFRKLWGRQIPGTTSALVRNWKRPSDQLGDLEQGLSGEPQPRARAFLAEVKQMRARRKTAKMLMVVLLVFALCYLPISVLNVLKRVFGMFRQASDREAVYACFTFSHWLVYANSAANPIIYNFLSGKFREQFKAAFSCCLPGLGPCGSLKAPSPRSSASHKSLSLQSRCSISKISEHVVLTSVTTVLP
# CHO parental Ca = counter-screen for OX1R antagonists: effect in parental CHO cells. AID 463079. inhibition, % at 5.6 µM. 330,000 tested, 0.63% active. parental CHO-K1, ATP-induced calcium, Fluo-8 fluorescence;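 active means inhibition above that plate's mean sample inhibition plus 3 SD, cut at about 26% in these data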
#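 Test system: untransfected parental CHO cell line; also added: ATP stimulus; dosing: 5.6 µM, single dose; signal: calcium-sensitive Fluo-8 fluorescence; measure: percent inhibition of ATP-evoked calcium rise, normalized to controls; benchmarks: low control ATP plus DMSO, high control DMSO only; replication: one well per compound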
# GPR7 antagonist = human neuropeptides B/W receptor 1 antagonism; inhibition, % at 4.4 µM; 290,000 tested, 1.1% active; AID 1861; P48145; GPR7-expressing cells, fluorescence antagonist assay; in the data active means inhibition above about 16%, passing the limit was not always enough;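 further: cells stimulated with the agonist NPW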
# TAAR1 antagonist = human TAAR1 antagonism | inhibition, % at 3 µM | Q96RJ0 | CHO RD-HGA16 TAAR1, Fluo-8 calcium fluorescence, antagonist | 360,000 tested, 1.5% active | AID 624466;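 active means inhibition above a per-plate cutoff, the mean inhibition of test compounds on that plate plus 3 SD, cut at about 49% in these data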
#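 Material: CHO RD-HGA16 cells bearing hTAAR1; compound dosing: one-point dosing, 3 µM nominal final; schedule: dye loading 75 min at 37 °C, then 30 min room temperature; measured by: calcium fluorescence with Fluo-8; control set: vehicle and agonist controls; replication: n of 1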
# OX1R antag-2 = blocks the human orexin 1 receptor. O43613. CHO/OX1R cells, Fluo-8 calcium fluorescence, orexin A. inhibition, % at 5 µM. 330,000 tested, 0.43% active;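 active means inhibition above its plate's threshold, mean inhibition of all tested compounds on the plate plus 3 SD, cut at about 37% in these data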
# nonsel antag count = nonselective antagonist in TAAR1 antagonist counter-screen. shares compounds with TAAR1 antagonist. counterscreen cell line, calcium fluorescence, antagonist mode. inhibition, % at 3 µM. 2,400 tested, 77% active. AID 651780; in the data active means inhibition above about 22%;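 further: CHO-Ga16 host cells stimulated with ATP at an EC80 level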
# TAAR1 antag conf = human TAAR1 antagonism, confirmed. inhibition, % at 3 µM. 2,400 tested, 40% active. TAAR1-expressing cells, fluorescence antagonist read-out. AID 651785. shares compounds with TAAR1 antagonist; in the data active means inhibition above about 49%;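 further: CHO-Ga16 host cells challenged with agonist PEA near its EC80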
# Ga16 nonsel ag = counter-screen for TAAR1 antagonists: nonselective Ga16 agonists; 2,400 tested, 18% active; shares compounds with TAAR1 antagonist; activation, % at 3 µM; Ga16-expressing cells, calcium fluorescence, agonist counterscreen; in the data active means activation above about 12%
# TAAR1 ag counter = TAAR1 agonism, antagonist counter-screen. shares compounds with TAAR1 antagonist. hTAAR1 cell line, fluorescence activation, agonist mode. activation, % at 3 µM. 2,400 tested, 2% active; in the data active means activation above about 37%;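 further: CHO cells stably expressing TAAR1 with calcium dye readout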
# Hits are given with their value; 0 = inactive; - = not tested or not shown.
SMILES,TAAR1 agonist,OX1R antag-1,CHO parental Ca,GPR7 antagonist,TAAR1 antagonist,OX1R antag-2,nonsel antag count,TAAR1 antag conf,Ga16 nonsel ag,TAAR1 ag counter
COc1cc(NC(=O)c2oc3ccccc3c2C)ccc1NC(=O)c1ccco1,0,0,0,0,54,0,26,0,0,0
N#C/C(=C\c1ccc([N+](=O)[O-])o1)c1nc2ccccc2[nH]1,0,0,0,0,66,0,49,61,20,0
Nc1[nH]c(C(=O)c2ccc(Cl)cc2)c(-c2ccc(Br)cc2)c1C(=O)c1c[nH]c2ccc(F)cc12,0,-,-,-,0,-,-,-,-,-
Cc1cccc(C(O)c2ncc(-c3ccc(F)cc3)[nH]2)c1C (stereo not drawn),0,-,-,-,0,-,-,-,-,-
O=C(OCC(=O)c1c[nH]c2ccccc12)c1ccco1,0,0,0,0,0,0,-,-,-,-
N=c1c2c(ncn1CCN1CCOCC1)Oc1cc(O)ccc1C2c1ccccc1 (stereo not drawn),0,0,0,0,75,0,22,0,0,0
O=C(c1cc(-c2cccs2)nc2ccccc12)N1CCN(S(=O)(=O)c2cccc(F)c2)CC1,0,0,0,0,52,0,34,0,0,0
CCCCNc1c(-c2cccc(-c3cc(C(C)=O)cs3)c2)nc2ccc(C)cn12,0,0,0,-,67.5,0,36.0,54.0,0,0
Cc1cc(Cl)ccc1OCC(=O)NNC(=O)C1CCN(c2ncnc3sc(C)c(C)c23)CC1,0,33,0,-,78,0,39,52,14,0
CCNC(=O)C1CCCN(C(=O)c2ccco2)CC1 (stereo not drawn),0,-,-,-,0,-,-,-,-,-
Cc1cc(/C=N\NC(=O)CC(=O)NC2CCCCC2)c(C)n1-c1ccc(Cl)c(Cl)c1,0,0,0,0,56,0,0,71,0,0
COc1ccc(CNC(=O)COc2ccc(S(=O)(=O)N3CCCCC3)cc2Cl)cc1,0,0,0,0,73,0,26,0,0,0
Cc1ccc2nc(-c3ccc(-c4cccc(Cl)c4)cc3)c(NCc3ccccc3)n2c1,0,0,0,-,64,0,32,0,0,0
CCCCN1C(=O)C(CC(=O)NCc2ccco2)CC(C(=O)N2CCOCC2)=C1C (stereo not drawn),0,-,-,-,0,-,-,-,-,-
CCOC(=O)c1ccc(NC(=O)c2ncn3c2C(=O)NC[C@@H]3C)cc1,0,-,-,-,0,-,-,-,-,-
CCOCCOc1cccc(C(=O)NC(C)c2ccc3ccccc3c2)c1 (stereo not drawn),0,0,0,0,0,0,-,-,-,-
O=C(CSc1ccc(Cl)cc1)N1CCN(c2ccc(Cl)cc2[N+](=O)[O-])CC1,0,0,0,0,67,0,25,0,0,0
Cc1nn(-c2ccccc2)c(C)c1NC(=O)COC(=O)c1ccc(Cl)c(N)c1,0,0,0,-,72,0,30,50,12,0
C=CCC[C@@H](Cc1ccc(F)cc1)C(=O)OC[C@H](C)NC(=O)[C@H](CC=C)CC(=O)N(CCO)Cc1ccccc1,0,0,0,-,71,0,27,0,0,0
COc1cc(NC(=O)c2ccc(-c3cccc(F)c3)o2)ccc1NC(=O)c1ccccc1Cl,0,0,0,-,55.4,0,22.6,0,0,0
O=C(c1ccco1)N(CCCN1CCOCC1)c1nc(-c2ccc(F)cc2)cs1,0,0,0,0,57,0,0,0,0,0
OCCCNc1ncnc2c1ncn2[C@H]1CN(C2CCCC2)C[C@@H](CO)O1,0,-,-,-,0,-,-,-,-,-

# Bioassay records deposited in PubChem by The Scripps Research Institute Molecular Screening Center.
